Data on 13 molecules can be found in ChEMBL document CHEMBL1124731, “Synthesis and biological activity of novel quaternary ammonium derivatives of alkylglycerols as potent inhibitors of protein kinase C” (J Med Chem, 1990).

Assay [1] concerns the target T1, Protein kinase C (PKC) (Homo sapiens) (UniProt O94806+P41743+P17252+P05129+Q05655+P05771+Q05513+Q02156+P24723+Q15139+Q04759). Briefly: Retained protein kinase C activity in the presence of 1.25 uM compound. It is filed as functional. The method, boiled down:
(§1)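 Assay at pH 7.5, 25 mM Tris, 10 mM MgCl2, 0.1 mM CaCl2, 40 µg/mL histone, 10 µM ATP with [γ-32P]ATP, 20 µg/mL phosphatidylserine, 2.5 µM OAG. Compound added in ethanol before enzyme; 20 min at 30 °C; TCA-precipitated 32P-histone counted; 0.1% ethanol control; duplicates in three trials, fresh enzyme each.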

Assay [2] deals with T1, Protein kinase C (PKC) (Homo sapiens). Description: Retained protein kinase C activity in the presence of 10 uM compound. Type of assay: functional. The method, boiled down:
as §1

Assay [3] has the same target. Briefly: Retained protein kinase C activity in the presence 2.5 uM compound. It is filed as functional. A digest of the protocol:
as §1

For assay [4] the target is unchanged. Briefly: Retained protein kinase C activity in the presence of 20 uM compound. Type of assay: functional. The method, boiled down:
as §1

For assay [5] the target is unchanged. Description: Retained protein kinase C activity in the presence of 40 uM compound. Type of assay: functional. The method, boiled down: as §1
Assay [6] shares this target. Briefly: Retained protein kinase C activity in the presence of 5 uM compound. It is filed as functional. A digest of the protocol: as §1
Assay [7] shares this target. Briefly: Inhibition of Protein Kinase C purified from HL-60 cells. It is filed as cell-free. A digest of the protocol:
as §1

Turning to `CCCCCCCCCCCCCCCCC[C@@H]1OC[C@@H](C[N+](C)(C)CCCO)O1`, the Activity in assay [1] came to 94%; in assay [2], 56%; in assay [3], 90%; in assay [4] it was 43%; in assay [5], 19%; in assay [6], 70%. In assay [7], this molecule registered an ID50 of 17 µM.

As for `CCCCCCCCCCCCCCCCSCC(C[N+](C)(C)CCO)OCC` (stereo unspecified), the Activity in assay [1] amounted to 92%; in assay [2] it was 70%; in assay [3] it was 84%; in assay [4] it was 66%; in assay [5] it was 47%; in assay [6], 70%. In assay [7], this molecule gave an ID50 of 37 µM.

In the case of `CCCCCCCCCCCCCCCCOCC(COCCO)OC` (stereo unspecified), the Activity was determined as 98% in assay [1]; 66% in assay [2]; 86% in assay [3]; 53% in assay [4]; 43% in assay [5]; 72% in assay [6]. In assay [7], this molecule yielded an ID50 of 28 µM.

For the molecule `CCCCCCCCCCCCCCCCOCC(C[N+](C)(C)CCO)OC` (stereo unspecified), the Activity in assay [1] was 107%; in assay [2] it was 64%; in assay [3], 95%; in assay [4], 42%; in assay [5], 29%; in assay [6], 87%. For the same molecule, the ID50 in assay [7] came to 17 µM.

For the molecule `CCCCCCCCCCCCCCCCCCOCC(COP(=O)([O-])OCC[N+](C)(C)C)OC` (stereo unspecified), the Activity in assay [1] turned out to be 99%; in assay [2] it was 60%; in assay [3] it was 93%; in assay [4], 40%; in assay [5], 29%; in assay [6] it was 73%. In assay [7], this molecule had an ID50 of 12 µM.

In the case of `CCCCCCCCCCCCCCCCCC1OCC(C[N+](C)(C)CCCO)O1` (stereo unspecified), the Activity in assay [1] is 99%; in assay [2], 56%; in assay [3] it was 99%; in assay [4] it was 36%; in assay [5], 12%; in assay [6] it was 61%. In addition, the ID50 in assay [7] worked out at 13 µM.

On to `CCCCCCCCCCCCCCCCCCSCC(C[N+](C)(C)CCCO)OC` (stereo unspecified), for which the Activity in assay [1] was 75%; in assay [2], 39%; in assay [3], 56%; in assay [4], 27%; in assay [5] it was 23%; in assay [6], 49%. In assay [7], this molecule yielded an ID50 of 5 µM.

In the case of `COC(COc1cccc2ccccc12)C[N+](C)(C)CCO` (stereo unspecified), the Activity in assay [1] is 99%; in assay [2] it was 89%; in assay [3], 99%; in assay [4], 87%; in assay [5] it was 90%; in assay [6], 83%. Further, the ID50 in assay [7] was greater than 40 µM.

On to `CCCCCCCCCCCCCCCCSCC(C[N+](C)(C)CCO)OC` (stereo unspecified), for which the Activity in assay [1] was found to be 97%; in assay [2] it was 60%; in assay [3] it was 90%; in assay [4] it was 54%; in assay [5], 42%; in assay [6], 73%. This molecule also had an ID50 in assay [7] of 27 µM.

With `CCCCCCCCCCCCCCCCSCC(C[N+](C)(C)CCCO)OCC` (stereo unspecified), the Activity in assay [1] was 78%; in assay [2] it was 60%; in assay [3], 64%; in assay [4] it was 59%; in assay [5], 37%; in assay [6], 67%. The molecule also displayed an ID50 in assay [7] of 26 µM.

Regarding `CCCCCCCCCCCCCCCCSCC(C[N+](C)(C)C)OC` (stereo unspecified), the Activity in assay [1] is 112%; in assay [2] it was 74%; in assay [3], 88%; in assay [4] it was 54%; in assay [5], 29%; in assay [6] it was 81%. For the same molecule, the ID50 in assay [7] was determined as 25 µM.

As for `CC1(C)OC[C@@H](C[N+](C)(C)CCO)O1`, the Activity in assay [1] came to 88%; in assay [2], 88%; in assay [3] it was 84%; in assay [4], 96%; in assay [5], 87%; in assay [6] it was 87%. Besides, the ID50 in assay [7] was greater than 40 µM.

For `CCCCCCCCCCCCCCCCOCC(COCC[N+](C)(C)C)OC` (stereo unspecified), the Activity was found to be 92% in assay [1]; 73% in assay [2]; 91% in assay [3]; 57% in assay [4]; 43% in assay [5]; 83% in assay [6]. The molecule also returned an ID50 in assay [7] of 31 µM.
